Results reported in ChEMBL document CHEMBL1141591, “Lipophilic modifications to dinucleoside polyphosphates and nucleotides that confer antagonist properties at the platelet P2Y12 receptor” (J Med Chem, 2008).
Active and inactive are the calls of the source. The rule behind the calls is not given here.

How the values were obtained:
[1] = target: T1, P2Y purinoceptor 2 (Homo sapiens, UniProt P41231); assay: Agonist activity at P2Y2 receptor expressed in human 1321 cells by calcium mobilization assay; type: functional, cell-based
T1 sequence (P41231 whole entry): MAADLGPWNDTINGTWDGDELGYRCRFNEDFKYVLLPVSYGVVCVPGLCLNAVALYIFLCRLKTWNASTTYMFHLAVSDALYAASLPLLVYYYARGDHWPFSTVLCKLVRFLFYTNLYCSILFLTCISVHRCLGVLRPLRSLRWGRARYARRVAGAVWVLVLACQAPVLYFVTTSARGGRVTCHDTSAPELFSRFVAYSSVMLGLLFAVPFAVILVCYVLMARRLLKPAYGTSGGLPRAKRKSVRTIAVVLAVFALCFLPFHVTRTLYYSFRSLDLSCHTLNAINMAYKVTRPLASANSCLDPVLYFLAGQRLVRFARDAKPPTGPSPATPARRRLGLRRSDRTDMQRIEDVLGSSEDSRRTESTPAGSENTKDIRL

[2] = target: P2Y purinoceptor 6 (Homo sapiens, UniProt Q15077); assay: Agonist activity at P2Y6 receptor expressed in human 1321 cells at 100 uM by calcium mobilization assay; type: functional, cell-based
Sequence of P2Y purinoceptor 6 (Q15077 whole entry): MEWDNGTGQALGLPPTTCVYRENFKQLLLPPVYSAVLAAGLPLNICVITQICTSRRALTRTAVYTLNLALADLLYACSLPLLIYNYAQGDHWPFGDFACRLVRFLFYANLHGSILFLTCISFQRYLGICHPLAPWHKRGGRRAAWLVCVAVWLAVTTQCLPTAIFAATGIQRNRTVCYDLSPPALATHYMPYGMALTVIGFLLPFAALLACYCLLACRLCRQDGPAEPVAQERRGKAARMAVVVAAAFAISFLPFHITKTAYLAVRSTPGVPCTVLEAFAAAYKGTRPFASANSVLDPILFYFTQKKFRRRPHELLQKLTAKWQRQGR
How it was run: (§1)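 1321N1 human astrocytoma cells expressing the recombinant receptor were loaded with Fluo-3 AM (2.5 µM final) for 60 min at 25 °C. Assay buffer: KCl 10, NaCl 118, CaCl2 2.5, MgCl2 1, HEPES 20, glucose 10 mM, pH 7.4. Cells were washed and then stimulated with compound. Intracellular calcium was read as the change in fluorescence (FLIPR). Values are EC50 in µM. SR means 5–20% of maximal response at the top concentration, usually 100 µM. NR means no response.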

[3] = target: P2Y purinoceptor 1 (Homo sapiens, UniProt P47900); assay: Agonist activity at human recombinant P2Y1 receptor expressed in human 1321 cells at 100 uM by calcium mobilization assay; type: functional, cell-based; how it was run: as §1
Sequence of P2Y purinoceptor 1 (P47900 whole entry): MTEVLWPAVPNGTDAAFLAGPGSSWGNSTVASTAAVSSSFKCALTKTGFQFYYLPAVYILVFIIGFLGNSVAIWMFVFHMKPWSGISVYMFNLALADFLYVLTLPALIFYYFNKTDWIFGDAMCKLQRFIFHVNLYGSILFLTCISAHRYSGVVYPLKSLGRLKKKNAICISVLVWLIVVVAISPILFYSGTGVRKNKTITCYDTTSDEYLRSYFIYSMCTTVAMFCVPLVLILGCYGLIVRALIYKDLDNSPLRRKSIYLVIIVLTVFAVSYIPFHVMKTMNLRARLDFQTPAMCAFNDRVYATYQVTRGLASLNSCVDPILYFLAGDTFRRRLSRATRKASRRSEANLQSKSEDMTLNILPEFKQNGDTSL

[4] = target: P2Y purinoceptor 12 (Homo sapiens) (UniProt Q9H244); assay: Antagonist activity at P2Y12 receptor assessed as inhibition of ADP-induced human platelet aggregation by washed platelet assay at 100 uM; type: functional
Sequence of P2Y purinoceptor 12 (Homo sapiens) (Q9H244 whole entry): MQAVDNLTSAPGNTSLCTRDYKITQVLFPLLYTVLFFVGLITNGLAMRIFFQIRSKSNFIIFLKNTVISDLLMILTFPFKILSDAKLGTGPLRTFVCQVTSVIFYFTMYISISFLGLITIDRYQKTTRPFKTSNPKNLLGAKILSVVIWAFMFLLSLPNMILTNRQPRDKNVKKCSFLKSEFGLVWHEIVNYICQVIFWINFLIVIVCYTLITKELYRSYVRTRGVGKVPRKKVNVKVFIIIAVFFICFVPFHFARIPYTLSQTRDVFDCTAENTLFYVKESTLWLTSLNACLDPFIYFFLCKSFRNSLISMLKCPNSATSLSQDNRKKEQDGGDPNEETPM
How it was run: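 Blood from healthy volunteers was anticoagulated with ACD and spun at 180g for 15 min to give PRP. Platelets were washed three times in HEPES-buffered saline, pH 7.4, with 0.2% BSA and 5 µM PGI2, then resuspended with 0.25 U/mL apyrase. The suspension held 1 mg/mL fibrinogen at 37 °C, stirred at 1000 rpm. Compound (usually 1 nM–100 µM) was added for 2 min, then ADP at EC90 (usually 1–10 µM). Optical aggregation was recorded for 8 min. IC50 came from a four-parameter logistic fit.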

[5] = target: T1, P2Y purinoceptor 2; assay: Agonist activity at P2Y2 receptor expressed in human 1321 cells at 100 uM by calcium mobilization assay; type: functional, cell-based; how it was run: as §1

Row | SMILES | EC50 [1] [µM] | Activity [2] | Activity [3] | Activity [4] | Activity [5] | inhibition [4] [%]
1 | Nc1ncnc2c1ncn2[C@@H]1O[C@H](COP(=O)(O)OP(=O)(O)OP(=O)(O)OP(=O)(O)OC[C@@H]2O[C@H](n3cnc4c(N)ncnc43)[C@@H](O)[C@H]2O)[C@H]2OC(Cc3ccccc3)O[C@H]21 (some centres undefined) | 0.052 | inactive | inactive | – | – | –
2 | O=C(Nc1ccc(F)cc1)Nc1ccn([C@@H]2O[C@H](COP(=O)(O)OP(=O)(O)OP(=O)(O)OP(=O)(O)OC[C@@H]3O[C@H](n4ccc(=O)[nH]c4=O)[C@@H](O)[C@H]3O)[C@@H](O)[C@H]2O)c(=O)n1 | 2.42 | – | > 5% | inactive | – | –
3 | O=c1ccn([C@@H]2O[C@H](COP(=O)(O)OP(=O)(O)OP(=O)(O)OP(=O)(O)OC[C@@H]3O[C@H](n4ccc(=O)[nH]c4=O)[C@@H](O)[C@H]3O)[C@@H]3OC(c4ccccc4)O[C@H]32)c(=O)[nH]1 (some centres undefined) | 0.192 | > 5% | inactive | – | – | –
4 | O=c1ccn([C@@H]2O[C@H](COP(=O)(O)OP(=O)(O)OP(=O)(O)OP(=O)(O)OC[C@@H]3O[C@H](n4ccc(=O)[nH]c4=O)[C@@H](O)[C@H]3O)[C@H]3OC(/C=C/c4ccccc4)O[C@H]32)c(=O)[nH]1 (stereo in doubt; 24) | 0.155 | – | inactive | – | – | –
5 | CCCCCCCC1O[C@@H]2[C@H](O1)[C@@H](COP(=O)(O)OP(=O)(O)OP(=O)(O)OP(=O)(O)OC[C@@H]1O[C@H](n3ccc(=O)[nH]c3=O)[C@@H](O)[C@H]1O)O[C@H]2n1ccc(=O)[nH]c1=O (some centres undefined) | 0.147 | > 5% | inactive | – | – | –
6 | CCCC1O[C@@H]2[C@@H](O1)[C@@H](COP(=O)(O)OP(=O)(O)OP(=O)(O)OP(=O)(O)OC[C@@H]1O[C@H](n3ccc(=O)[nH]c3=O)[C@H]3OC(CCC)O[C@H]31)O[C@H]2n1ccc(=O)[nH]c1=O (some centres undefined) | – | > 5% | inactive | – | > 5% | 60
7 | O=C(Nc1ccccc1)Nc1ncnc2c1ncn2[C@@H]1O[C@H](COP(=O)(O)OP(=O)(O)OP(=O)(O)OP(=O)(O)OC[C@@H]2O[C@H](n3cnc4c(NC(=O)Nc5ccccc5)ncnc43)[C@H]3O[C@@H](Cc4ccccc4)O[C@H]32)[C@H]2O[C@@H](Cc3ccccc3)O[C@H]21 | – | – | inactive | – | inactive | –
8 | O=c1ccn([C@@H]2O[C@H](COP(=O)(O)OP(=O)(O)OP(=O)(O)OP(=O)(O)OC[C@@H]3O[C@H](n4ccc(=O)[nH]c4=O)[C@@H](O)[C@H]3O)[C@@H]3OC(Cc4ccccc4)O[C@H]32)c(=O)[nH]1 (some centres undefined) | 0.094 | > 5% | inactive | – | – | –
9 | O=c1ccn([C@@H]2O[C@H](COP(=O)(O)OP(=O)(O)OP(=O)(O)OP(=O)(O)OC[C@@H]3O[C@H](n4ccc(=O)[nH]c4=O)[C@H]4OC(/C=C/c5ccccc5)O[C@H]43)[C@H]3OC(/C=C/c4ccccc4)O[C@H]32)c(=O)[nH]1 (stereo in doubt; 25) | – | > 5% | inactive | – | inactive | –
10 | O=C(Nc1ccc(F)cc1)Nc1ccn([C@@H]2O[C@H](COP(=O)(O)O)[C@H]3O[C@@H](Cc4ccccc4)O[C@H]32)c(=O)n1 | – | inactive | inactive | – | inactive | –
11 | O=C(Nc1ccc(F)cc1)Nc1ccn([C@@H]2O[C@H](COP(=O)(O)OP(=O)(O)OP(=O)(O)OP(=O)(O)OC[C@@H]3O[C@H](n4ccc(=O)[nH]c4=O)[C@H]4O[C@@H](Cc5ccccc5)O[C@H]43)[C@H]3O[C@@H](Cc4ccccc4)O[C@H]32)c(=O)n1 | – | inactive | inactive | – | inactive | –
12 | O=C(Nc1ccc(F)cc1)Nc1ccn([C@@H]2O[C@H](COP(=O)(O)O)C(O)C2O)c(=O)n1 (single isomer, unassigned) | – | – | – | inactive | – | –
13 | O=c1ccn([C@@H]2O[C@H](COP(=O)(O)OP(=O)(O)OP(=O)(O)OP(=O)(O)OC[C@@H]3O[C@H](n4ccc(=O)[nH]c4=O)[C@@H](O)[C@H]3O)[C@H]3OC(C#Cc4ccccc4)O[C@H]32)c(=O)[nH]1 (stereo in doubt; 26) | 0.068 | – | inactive | – | – | –
14 | Nc1ccn([C@@H]2O[C@H](COP(=O)(O)O)[C@H]3O[C@@H](Cc4ccccc4)O[C@H]32)c(=O)n1 | – | inactive | inactive | inactive | inactive | –
15 | O=C(O[C@@H]1[C@H](OC(=O)c2ccccc2)[C@@H](n2ccc(=O)[nH]c2=O)O[C@H]1COP(=O)(O)OP(=O)(O)OP(=O)(O)OP(=O)(O)OC[C@H]1O[C@@H](n2ccc(=O)[nH]c2=O)[C@H](OC(=O)c2ccccc2)[C@@H]1OC(=O)c1ccccc1)c1ccccc1 | – | inactive | inactive | – | inactive | 52
16 | CNc1ccccc1C(=O)O[C@H]1[C@@H](O)[C@H](COP(=O)(O)OP(=O)(O)OP(=O)(O)OP(=O)(O)OC[C@H]2O[C@@H](n3ccc(=O)[nH]c3=O)[C@H](O)[C@@H]2O)O[C@@H]1n1ccc(=O)[nH]c1=O | 0.13 | > 5% | inactive | – | – | 46
17 | Nc1ccn([C@@H]2O[C@H](COP(=O)(O)OP(=O)(O)OP(=O)(O)OP(=O)(O)OC[C@@H]3O[C@H](n4ccc(=O)[nH]c4=O)[C@@H](O)[C@H]3O)[C@H]3OC(Cc4ccccc4)O[C@H]32)c(=O)n1 (some centres undefined) | 0.545 | inactive | inactive | – | – | 46
18 | CCCCCCCC1O[C@@H]2[C@H](O1)[C@@H](COP(=O)(O)OP(=O)(O)OP(=O)(O)OP(=O)(O)OC[C@@H]1O[C@H](n3ccc(=O)[nH]c3=O)[C@H]3OC(CCCCCCC)O[C@H]31)O[C@H]2n1ccc(=O)[nH]c1=O (some centres undefined) | – | inactive | inactive | – | – | –
19 | O=C(Nc1ccc(F)cc1)Nc1ccn([C@@H]2O[C@H](COP(=O)(O)OP(=O)(O)OP(=O)(O)OP(=O)(O)OC[C@@H]3O[C@H](n4ccc(=O)[nH]c4=O)[C@@H](O)[C@H]3O)[C@H]3O[C@@H](Cc4ccccc4)O[C@H]32)c(=O)n1 | – | – | inactive | – | > 5% | –
20 | Nc1ccn([C@@H]2O[C@H](COP(=O)(O)OP(=O)(O)OP(=O)(O)OP(=O)(O)OC[C@@H]3O[C@H](n4ccc(=O)[nH]c4=O)[C@H]4OC(Cc5ccccc5)O[C@H]43)[C@@H](O)[C@H]2O)c(=O)n1 (some centres undefined) | – | inactive | inactive | – | inactive | 46
21 | Nc1ncnc2c1ncn2[C@@H]1O[C@H](COP(=O)(O)OP(=O)(O)OP(=O)(O)O)[C@@H](O)[C@H]1O | – | – | – | – | – | 63
22 | Nc1ccn([C@@H]2O[C@H](COP(=O)(O)OP(=O)(O)OP(=O)(O)OP(=O)(O)OC[C@@H]3O[C@H](n4ccc(=O)[nH]c4=O)[C@H]4OC(Cc5ccccc5)O[C@H]43)[C@H]3OC(Cc4ccccc4)O[C@H]32)c(=O)n1 (some centres undefined) | – | inactive | inactive | – | inactive | –
23 | O=C(Nc1ccccc1)Nc1ncnc2c1ncn2[C@@H]1O[C@H](COP(=O)(O)OP(=O)(O)O)[C@H]2O[C@@H](Cc3ccccc3)O[C@H]21 | 13.9 | > 5% | > 5% | – | – | –
24 | CNc1ccccc1C(=O)O[C@H]1[C@@H](O)[C@H](n2ccc(=O)[nH]c2=O)O[C@@H]1COP(=O)(O)OP(=O)(O)OP(=O)(O)OP(=O)(O)OC[C@@H]1O[C@H](n2ccc(=O)[nH]c2=O)[C@@H](OC(=O)c2ccccc2NC)[C@H]1O | 5.47 | > 5% | inactive | – | – | –
25 | O=c1ccn([C@@H]2O[C@H](COP(=O)(O)OP(=O)(O)OP(=O)(O)OC[C@@H]3O[C@H](n4ccc(=O)[nH]c4=O)[C@H]4OC(Cc5ccccc5)O[C@H]43)[C@H]3OC(Cc4ccccc4)O[C@H]32)c(=O)[nH]1 (some centres undefined) | – | inactive | inactive | – | inactive | –
26 | O=C(Nc1ccc(F)cc1)Nc1ccn([C@@H]2O[C@H](COP(=O)(O)OP(=O)(O)OP(=O)(O)OP(=O)(O)OC[C@@H]3O[C@H](n4ccc(=O)[nH]c4=O)[C@H]4O[C@@H](Cc5ccccc5)O[C@H]43)[C@@H](O)[C@H]2O)c(=O)n1 | – | – | inactive | – | inactive | –
27 | O=c1ccn([C@@H]2O[C@H](COP(=O)(O)OP(=O)(O)OP(=O)(O)OP(=O)(O)OC[C@@H]3O[C@H](n4ccc(=O)[nH]c4=O)[C@H]4OC(c5ccccc5)O[C@H]43)[C@H]3OC(c4ccccc4)O[C@H]32)c(=O)[nH]1 (some centres undefined) | 3.07 | inactive | inactive | – | – | –
28 | Nc1ncnc2c1ncn2[C@@H]1O[C@H](COP(=O)(O)OP(=O)(O)OP(=O)(O)OP(=O)(O)OC[C@@H]2O[C@H](n3cnc4c(N)ncnc43)[C@H]3OC(Cc4ccccc4)O[C@H]32)[C@H]2OC(Cc3ccccc3)O[C@H]21 (some centres undefined) | – | inactive | inactive | – | > 5% | –
29 | Nc1ccn([C@@H]2O[C@H](COP(=O)(O)OP(=O)(O)OP(=O)(O)OP(=O)(O)OC[C@@H]3O[C@H](n4ccc(=O)[nH]c4=O)[C@@H](O)[C@H]3O)[C@@H](O)[C@H]2O)c(=O)n1 | 0.044 | > 5% | > 5% | inactive | – | –
